pIC50: −log10 of the molar value. Active and inactive are the calls of the source. The calls are words filed in the database; no cut-off is given here. Starred links: 1 amine or outer side, 2 acyl side, 3 side chain; linkers in the order of their positions; H or OH if unused. Positions of bridges follow the written chain, without caps; N, C: chain ends. Non-standard residues stand in square brackets, D forms with d. Residues, ends and D or L forms follow the SMILES beside them. *: point of attachment. Leu(3R-OH,Nα-propionyl) = CCC(=O)N[C@H](C(=O)*)[C@H](O)C(C)C; X1 = CC(C)[C@@H](O[*:3])[C@H](N[*:1])C(=O)[*:2]; NMeT = CN[C@H](C(=O)O)[C@@H](C)O; dPhLac = O=C(O)[C@H](O)Cc1ccccc1; NMeA = CN[C@@H](C)C(=O)O; NMeDha = C=C(NC)C(=O)O
Columns and labels:
[1] = Antiproliferative activity against human 92.1 cells assessed as inhibition of cell growth after 72 hrs by CCK8 assay; format: functional, cell-based; details: Homo sapiens, 921, 72 h
Procedure, shortened: (§1)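 92.1 or MP41 cells in RPMI-1640 with 10% FBS were seeded at 3 × 10³ cells/well. Exposed to serial concentrations for 72 h at 37 °C, 5% CO₂. CCK-8 added for 1−4 h, absorbance read at 450 nm. IC₅₀ from concentration−response curve fit, mean ± SD.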

[2] = Antiproliferative activity against human MP41 cells assessed as inhibition of cell growth after 72 hrs by CCK8 assay; format: functional, cell-based; details: MP41, 72 h; procedure, shortened: as §1
GNAQ/GNA11 [3] = molecular target: T1, GNAQ/GNA11 (Homo sapiens, UniProt P50148+P29992); assay: Inhibition of Galphaq/11 (unknown origin) expressed in CHO cells coexpressing M1 receptor assessed as reduction in carbachol-induced IP1 accumulation preincubated for 1 hr followed by carbachol stimulation and measured after 1 hr by HTRF assay; format: cell-based
T1 sequence (P50148 whole entry): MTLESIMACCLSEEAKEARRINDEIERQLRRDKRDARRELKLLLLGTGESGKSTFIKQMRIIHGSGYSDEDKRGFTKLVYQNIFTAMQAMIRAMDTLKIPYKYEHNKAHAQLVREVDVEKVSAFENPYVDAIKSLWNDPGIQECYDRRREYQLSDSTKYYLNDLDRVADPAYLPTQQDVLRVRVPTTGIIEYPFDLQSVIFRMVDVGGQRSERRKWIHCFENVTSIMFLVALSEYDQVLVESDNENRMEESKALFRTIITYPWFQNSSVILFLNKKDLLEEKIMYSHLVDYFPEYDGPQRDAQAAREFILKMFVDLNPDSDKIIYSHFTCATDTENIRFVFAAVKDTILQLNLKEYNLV
T1 sequence (P29992 whole entry): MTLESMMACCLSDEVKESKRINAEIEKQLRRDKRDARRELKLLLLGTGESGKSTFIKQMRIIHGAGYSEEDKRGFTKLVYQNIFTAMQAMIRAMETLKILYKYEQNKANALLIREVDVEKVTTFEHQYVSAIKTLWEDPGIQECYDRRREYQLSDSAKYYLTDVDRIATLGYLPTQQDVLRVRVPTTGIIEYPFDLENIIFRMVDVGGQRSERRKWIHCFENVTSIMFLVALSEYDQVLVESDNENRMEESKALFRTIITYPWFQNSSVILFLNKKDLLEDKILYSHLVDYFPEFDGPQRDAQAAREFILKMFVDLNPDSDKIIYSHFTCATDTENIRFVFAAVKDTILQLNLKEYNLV

[4] = molecular target: T2, GNAQ/GNA11 (Homo sapiens) (UniProt P50148+P29992); assay: Inhibition of Galphaq/11 (unknown origin) expressed in CHO cells coexpressing M1 receptor assessed as reduction in carbachol-induced IP1 accumulation at 10 uM preincubated for 1 hr followed by carbachol stimulation and measured after 1 hr by HTRF assay relative to control; format: cell-based; details: time 2.0 hrs
[5] = molecular target: T2, GNAQ/GNA11 (Homo sapiens); assay: Inhibition of Galphaq/11 (unknown origin) expressed in HEK293 cells cotransfected with AT1R assessed as inhibition of Ang-II induced calcium release at 100 uM preincubated for 30 mins followed by Ang-II addition by Fluo-4AM dye based fluorescence assay; format: cell-based
Procedure, shortened: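 HEK293 cells transfected with AT₁R, washed in HBSS with 0.1% BSA and loaded with Fluo-4 AM for 1 h at 37 °C. Washed, then pretreated with compound at 100 μM for 30 min. AngII at varying concentrations added 20 s into the fluorescence recording. Mean ± SD, n = 3.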

MP41 [6] = assay: Inhibition of cell migration in human MP41 cells at 30 uM incubated for 48 hrs by Transwell migration assay; format: functional, cell-based
Procedure, shortened: (§2)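 Transwell migration: 92.1 and MP41 cells (RPMI-1640, 10% FBS) seeded 1 × 10⁴/well in upper chamber in serum-free medium, 20% FBS medium below; overnight at 37 °C, then compound for 48 h. Non-migrated cells swabbed off; lower cells crystal violet-stained 30 min, counted by light microscopy. Mean SD of three independent experiments.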

921 [7] = assay: Inhibition of cell migration in human 921 cells at 15 uM incubated for 48 hrs by transwell migration assay; format: functional, cell-based
Procedure, shortened: (§3)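 92.1 or MP41 cells (1 × 10⁴/well) seeded in serum-free medium in the upper transwell chamber, with 20% FBS medium below. Left overnight, then treated 48 h. Non-migrated cells swabbed off; cells on the lower side stained with crystal violet 30 min and counted by light microscopy (×40 for migration, ×100 for invasion). Mean ± SD, n = 3.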

[8] = molecular target: T2, GNAQ/GNA11 (Homo sapiens); assay: Binding affinity to Galphaq/11 (unknown origin) expressed in HEK293 cells cotransfected with AT1R/Galphaq-RLuc8/ Ggamma2-venus/Gbeta1 assessed as inhibition of Ang-II induced-BRET signal at 100 uM preincubated for 1 hr followed by Ang-II addition by BRET assay; format: cell-based
Procedure, shortened: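 HEK293 cells transiently transfected with AT₁R, Gαq-RLuc8, Gγ2-Venus and untagged Gβ1. Replated 24 h later, washed with HBS, starved 10 min, then pretreated with compound for 1 h at 37 °C. AngII added, followed by coelenterazine. BRET ratio taken as Venus emission (520−570 nm) over RLuc8 emission (370−480 nm). Mean ± SD, n = 3.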

MP41 [9] = assay: Inhibition of cell migration in human MP41 cells at 15 uM incubated for 48 hrs by transwell migration assay; format: functional, cell-based; procedure, shortened: as §2
CHO [10] = assay: Cytotoxicity against chinese hamster CHO cells overexpressing M1 receptor assessed as cell viability at 1.25 to 20 uM after 2 to 24 hrs by CCK8 assay; format: cell-based, Cricetulus griseus; details: dose lower 1.25 µM, time lower 2 hrs, dose upper 20 µM, time upper 24 hrs
Procedure, shortened: (§4)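 CHO cells stably expressing the M₁ receptor were treated with a range of compound concentrations for 2 h or 24 h. Viability measured by CCK-8 and given as percentage. Mean ± SD of three independent experiments.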

MP41 [11] = assay: Inhibition of cell invasion in human MP41 cells at 5 to 15 uM incubated for 48 hrs by transwell assay; format: functional, cell-based; details: dose 5-15 µM; procedure, shortened: as §3
[12] = Antitumor activity against human MP41 cells xenografted in nude BALB/c mouse assessed as tumor growth inhibition at 10 mg/kg, ip administered for once daily for 21 days and measured every 3 days; format: functional; details: 504 h, time 21 day, read-out: TGI
Procedure, shortened: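 MP41 tumours were passaged subcutaneously mouse-to-mouse in nude BALB/c mice (6−8 weeks, 20−25 g). Tertiary recipients randomized, n = 8/group, given 10 or 30 (mg/kg)/d ip or vehicle for 21 days. Tumour size (V = A × B² × π/6, caliper) and body weight taken every 3 days; tumours excised and weighed on day 22. TGI computed versus the vehicle group.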

CHO [13] = assay: Cytotoxicity against chinese hamster CHO cells overexpressing M1 receptor assessed as cell viability at 5 uM after 2 hrs by CCK8 assay; format: cell-based, Cricetulus griseus; procedure, shortened: as §4
921 [14] = assay: Inhibition of cell invasion in human 921 cells at 5 to 15 uM incubated for 48 hrs by transwell assay; format: functional, cell-based; details: dose 5-15 µM; procedure, shortened: as §3
CHO [15] = assay: Induction of morphological changes in chinese hamster CHO cells overexpressing M1 receptor at 10 to 20 uM after 2 hrs by light microscopic analysis; format: cell-based, Cricetulus griseus; details: dose 10-20 µM
Procedure, shortened: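 CHO-M₁ cells were treated with compound at 10 or 20 μM for 2 h, and changes in cell morphology were examined by microscopy.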

GNAQ/GNA11 [16] = molecular target: T1, GNAQ/GNA11; assay: Inhibition of Galphaq/11 (unknown origin); format: protein assay
Procedure, shortened: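 Carbachol-stimulated IP₁ accumulation in CHO cells stably expressing the M₁ receptor, read by HTRF. Cells (2 × 10⁴/well) in assay buffer with 0.2% BSA were preincubated with compound for 1 h at 37 °C. Carbachol (final 9 μM, ~EC₈₀) was then added with LiCl (final 20 mM) for 1 h at 37 °C plus 1 h at room temperature. Values are % inhibition at 10 μM or IC₅₀, three independent experiments.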

N[C@@H](Cc1ccc(O)cc1)C(=O)N1CCn2cc(-c3ccccc3)nc2[C@@H]1CC1CCCCC1
pIC50 [1]: 4.97
pIC50 [2]: 4.65
IC50 (GNAQ/GNA11 [3]): 48.6 µM
inhibition [4]: 34%

N[C@H](CSSC[C@@H](N)C(=O)N1CCn2cc(-c3ccccc3)nc2[C@@H]1CC1CCCCC1)C(=O)N1CCn2cc(-c3ccccc3)nc2[C@@H]1CC1CCCCC1
Activity [5]: inactive
pIC50 [1]: 5.17
inhibition (MP41 [6]): Active
inhibition 921 [7]: Active
pIC50 [2]: 4.98
Activity [8]: Active
inhibition (MP41 [9]): Active
Activity (CHO [10]): Toxic
inhibition (MP41 [11]): Active
inhibition in vivo at 10 mg/kg [12]: 35.9%
Activity (CHO [13]): Toxic
inhibition [4]: 25.8%
inhibition 921 [14]: Active
Activity (CHO [15]): Toxic

N[C@@H](CS)C(=O)N1CCn2cc(-c3ccccc3)nc2[C@@H]1CC1CCCCC1
Activity [5]: inactive
pIC50 [1]: 5.32
inhibition (MP41 [6]): Active
inhibition 921 [7]: Active
pIC50 [2]: 5.64
Activity [8]: Active
inhibition (MP41 [9]): Active
inhibition (MP41 [11]): Active
inhibition [4]: 32.6%
inhibition 921 [14]: Active

C=C1C(=O)N[C@@H](C)C(=O)N(C)[C@@H](C)C(=O)N[C@@H]([C@H](OC(=O)[C@@H](NC(=O)CC)[C@H](O)C(C)C)C(C)C)C(=O)N(C)[C@@H]([C@@H](C)OC)C(=O)O[C@H](C(C)C)[C@H](NC(C)=O)C(=O)O[C@H](Cc2ccccc2)C(=O)N1C (Ac-[X1][dPhLac][NMeDha]A[NMeA][X1](Leu(3R-OH,Nα-propionyl))[NMeT](Me); ester 1-C)
IC50 (GNAQ/GNA11 [16]): 0.032 µM
